Converted amounts (≈) assume the structure as drawn.
Key:
Assay type in all cases: functional
HEF [1] = assay: Tested for minimum inhibitory concentration required to reduce virus-induced cytopathicity by 50% on HEF cell line infected with thymidine kinase-deficient herpes simplex virus type 1 (TK-HSV-1); settings: Homo sapiens
In short: (§1)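 Human embryonic skin-muscle fibroblasts (HEF) were infected with the stated virus. The value is the concentration that reduces virus-induced cytopathicity by 50%. Values are averages of at least two separate experiments.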

Vero [2] = assay: tested for minimum inhibitory concentration required to reduce virus-induced cytopathicity by 50% on vero cell line infected with coxsackie B4 virus; settings: Chlorocebus sabaeus
In short: (§2)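 HeLa (human epithelial), MDCK (Madin-Darby canine kidney) or Vero (African green monkey kidney) cells were infected with the stated virus. The value is the concentration that reduces virus-induced cytopathicity by 50%. Values are averages of at least two separate experiments.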

Vero [3] = assay: tested for minimum inhibitory concentration required to reduce virus-induced cytopathicity by 50% on vero cell line infected with semliki forest virus; settings: Chlorocebus sabaeus; in short: as §2
CCRF-CEM [4] = assay: tested for minimum inhibitory concentration required to reduce virus-induced cell viability by 50% on CEM cell line; settings: Homo sapiens
HeLa [5] = assay: tested for minimum inhibitory concentration required to cause a microscopically detectable alteration of normal cell morphology by 50% on HeLa cell line; settings: Homo sapiens
In short: (§3)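 HeLa (human epithelial), MDCK (Madin-Darby canine kidney) or Vero (African green monkey kidney) cells were scored by microscopy. The value is the minimum concentration that causes a detectable alteration of normal cell morphology. Values are averages of at least two separate experiments.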

CCRF-CEM [6] = assay: tested for minimum inhibitory concentration required to reduce virus-induced cytopathicity by 50% on CEM cell line infected with HIV-2 virus; settings: Homo sapiens
HEF [7] = assay: tested for minimum inhibitory concentration required to reduce virus-induced cytopathicity by 50% on HEF cell line infected with vesicular stomatitis virus; settings: Homo sapiens; in short: as §1
HEF [8] = assay: tested for minimum inhibitory concentration required to reduce […] by 50% on HEF cell line; settings: Homo sapiens
In short: (§4)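 Human embryonic lung fibroblasts (HEF) were used for cell proliferation. The value is the concentration that reduces cell proliferation by 50%. Values are averages of at least two separate experiments.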

HeLa [9] = assay: tested for minimum inhibitory concentration required to reduce virus-induced cytopathicity by 50% on HeLa cell line infected with polio 1 virus; settings: Homo sapiens; in short: as §2
CCRF-CEM [10] = assay: tested for minimum inhibitory concentration required to reduce virus-induced cytopathicity by 50% was evaluated on CEM cell line infected with HIV-1 virus; settings: Homo sapiens
MDCK [11] = assay: Tested for minimum inhibitory concentration required to reduce virus-induced cytopathicity by 50% on MDCK cell line infected with influenza B virus; settings: Canis lupus familiaris; in short: as §2
Vero [12] = assay: Tested for minimum inhibitory concentration required to reduce virus-induced cytopathicity by 50% on vero cell line infected with parainfluenza 3 virus; settings: Chlorocebus sabaeus; in short: as §2
Vero [13] = assay: tested for minimum inhibitory concentration required to cause a microscopically detectable alteration of normal cell morphology by 50% on vero cell line; settings: Chlorocebus sabaeus; in short: as §3
HeLa [14] = assay: Tested for minimum inhibitory concentration required to reduce virus-induced cytopathicity by 50% on HeLa cell line infected with RSV virus; settings: Homo sapiens; in short: as §2
HEF [15] = assay: tested for minimum inhibitory concentration required to reduce virus-induced cytopathicity by 50% on HEF cell line infected with HSV-2 virus; settings: Homo sapiens; in short: as §1
HEF [16] = assay: Tested for minimum inhibitory concentration required to reduce virus-induced cytopathicity by 50% on HEF cell line infected with HSV-1 virus; settings: Homo sapiens; in short: as §1
HEF [17] = assay: tested for minimum inhibitory concentration required to cause a microscopically detectable alteration of normal cell morphology by 50% on HEF cell line; settings: Homo sapiens
In short: (§5)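 Human embryonic skin-muscle fibroblasts (HEF) were used. The value is the minimum concentration that causes a microscopically detectable alteration of normal cell morphology. Values are averages of at least two separate experiments.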

MDCK [18] = assay: tested for minimum inhibitory concentration required to cause a microscopically detectable alteration of normal cell morphology by 50% on MDCK cell line; settings: Canis lupus familiaris; in short: as §3
MDCK [19] = assay: Tested for minimum inhibitory concentration required to reduce virus-induced cytopathicity by 50% on MDCK cell line infected with influenza A virus; settings: Canis lupus familiaris; in short: as §2
Vero [20] = assay: tested for minimum inhibitory concentration required to reduce virus-induced cytopathicity by 50% on vero cell line infected with sindbis virus; settings: Chlorocebus sabaeus; in short: as §2
Vero [21] = assay: tested for minimum inhibitory concentration required to reduce virus-induced cytopathicity by 50% on vero cell line infected with Reo 1 virus; settings: Chlorocebus sabaeus; in short: as §2
HEF [22] = assay: tested for minimum inhibitory concentration required to reduce virus-induced cytopathicity by 50% on HEF cell line infected with vaccinia virus; settings: Homo sapiens; in short: as §1
Vero [23] = assay: Tested for minimum inhibitory concentration required to reduce virus-induced cytopathicity by 50% on vero cell line infected with sindbis virus; settings: Chlorocebus sabaeus; in short: as §2
HEF [24] = assay: Tested for minimum inhibitory concentration required to reduce virus-induced cytopathicity by 50% on HEF cell line infected with HSV-2 virus; settings: Homo sapiens; in short: as §1
Vero [25] = assay: Tested for minimum inhibitory concentration required to reduce virus-induced cytopathicity by 50% on vero cell line infected with semliki forest virus; settings: Chlorocebus sabaeus; in short: as §2
Vero [26] = assay: Tested for minimum inhibitory concentration required to cause a microscopically detectable alteration of normal cell morphology by 50% on vero cell line; settings: Chlorocebus sabaeus; in short: as §3
HEF [27] = assay: Tested for minimum inhibitory concentration required to reduce virus-induced cytopathicity by 50% on HEF cell line infected with vesicular stomatitis virus; settings: Homo sapiens; in short: as §1
Vero [28] = assay: Tested for minimum inhibitory concentration required to reduce virus-induced cytopathicity by 50% on vero cell line infected with Reo 1 virus; settings: Chlorocebus sabaeus; in short: as §2
CCRF-CEM [29] = assay: Tested for minimum inhibitory concentration required to reduce virus-induced cytopathicity by 50% was evaluated on CEM cell line infected with HIV-1 virus; settings: Homo sapiens
HEF [30] = assay: Tested for minimum inhibitory concentration required to cause a microscopically detectable alteration of normal cell morphology by 50% on HEF cell line; settings: Homo sapiens; in short: as §5
CCRF-CEM [31] = assay: Tested for minimum inhibitory concentration required to reduce virus-induced cytopathicity by 50% on CEM cell line infected with HIV-2 virus; settings: Homo sapiens
HeLa [32] = assay: Tested for minimum inhibitory concentration required to reduce virus-induced cytopathicity by 50% on HeLa cell line infected with polio 1 virus; settings: Homo sapiens; in short: as §2
HEF [33] = assay: Tested for minimum inhibitory concentration required to reduce virus-induced cytopathicity by 50% on HEF cell line infected with vaccinia virus; settings: Homo sapiens; in short: as §1
MDCK [34] = assay: Tested for minimum inhibitory concentration required to cause a microscopically detectable alteration of normal cell morphology by 50% on MDCK cell line; settings: Canis lupus familiaris; in short: as §3
HEF [35] = assay: Tested for minimum inhibitory concentration required to reduce […] by 50% on HEF cell line; settings: Homo sapiens; in short: as §4
Vero [36] = assay: Tested for minimum inhibitory concentration required to reduce virus-induced cytopathicity by 50% on vero cell line infected with coxsackie B4 virus; settings: Chlorocebus sabaeus; in short: as §2
HeLa [37] = assay: Tested for minimum inhibitory concentration required to cause a microscopically detectable alteration of normal cell morphology by 50% on HeLa cell line; settings: Homo sapiens; in short: as §3
CCRF-CEM [38] = assay: Tested for minimum inhibitory concentration required to reduce virus-induced cell viability by 50% on CEM cell line.; settings: Homo sapiens

Work on `C1CN(CC2CC2)C2(C1)C1CC3CC(C1)CC2C3` (centres undefined) yielded an MIC50 (HEF [1]) of at least 400 µg/mL, an MIC50 (Vero [2]) of over 400 µg/mL and an MIC50 (Vero [3]) of over 400 µg/mL. The MIC50 (CCRF-CEM [4]) was over 200 µg/mL, the MIC50 (HeLa [5]) was over 400 µg/mL and the MIC50 (CCRF-CEM [6]) was over 200 µg/mL. The MIC50 (HEF [7]) was 150 µg/mL (≈ 611 µM), the MIC50 (HEF [8]) was over 200 µg/mL and the MIC50 (HeLa [9]) was over 400 µg/mL. For the same molecule, the MIC50 (CCRF-CEM [10]) was over 200 µg/mL, the MIC50 (MDCK [11]) was over 100 µg/mL and the MIC50 (Vero [12]) was over 400 µg/mL. For the same molecule, the MIC50 (Vero [13]) was over 400 µg/mL, the MIC50 (HeLa [14]) was at least 150 µg/mL and the MIC50 (HEF [15]) was over 400 µg/mL. It also gave an MIC50 (HEF [16]) of 300 µg/mL (≈ 1220 µM), an MIC50 (HEF [17]) of over 400 µg/mL and an MIC50 (MDCK [18]) of 100 µg/mL (≈ 407 µM). It also gave an MIC50 (MDCK [19]) of at least 40 µg/mL, an MIC50 (Vero [20]) of over 400 µg/mL and an MIC50 (Vero [21]) of over 400 µg/mL. The MIC50 (HEF [22]) was 100 µg/mL (≈ 407 µM).

`O=C(Nc1ccc(Cl)cc1)N1CCCC12C1CC3CC(C1)CC2C3` (centres undefined) was tested, and the MIC50 (HEF [1]) was over 20 µg/mL, the MIC50 (Vero [23]) was over 70 µg/mL and the MIC50 (HEF [24]) was over 20 µg/mL. It also gave an MIC50 (Vero [25]) of over 70 µg/mL, an MIC50 (Vero [26]) of 100 µg/mL (≈ 290 µM) and an MIC50 (HEF [27]) of over 20 µg/mL. For the same molecule, the MIC50 (MDCK [11]) was over 20 µg/mL, the MIC50 (Vero [28]) was over 70 µg/mL and the MIC50 (Vero [12]) was over 70 µg/mL. It also gave an MIC50 (CCRF-CEM [29]) of over 1.6 µg/mL, an MIC50 (HEF [30]) of 40 µg/mL (≈ 116 µM) and an MIC50 (CCRF-CEM [31]) of over 1.6 µg/mL. For the same molecule, the MIC50 (HeLa [14]) was over 20 µg/mL, the MIC50 (HeLa [32]) was over 70 µg/mL and the MIC50 (HEF [16]) was over 20 µg/mL. For the same molecule, the MIC50 (HEF [33]) was over 20 µg/mL, the MIC50 (MDCK [19]) was 2.4 µg/mL (≈ 6.96 µM) and the MIC50 (MDCK [34]) was 20 µg/mL (≈ 58 µM). It also gave an MIC50 (HEF [35]) of 150 µg/mL (≈ 435 µM), an MIC50 (Vero [36]) of over 70 µg/mL and an MIC50 (HeLa [37]) of 100 µg/mL (≈ 290 µM). The MIC50 (CCRF-CEM [38]) was 3.4 µg/mL (≈ 9.86 µM).

From ChEMBL document CHEMBL1127450, “Synthesis and antiviral activity evaluation of some aminoadamantane derivatives” (1994)
